Test results reported in ChEMBL document CHEMBL5038580 (J Med Chem, 2022).
The source made the active and inactive calls. The calls are words filed in the database; no cut-off is given here. Residues, ends and D or L forms follow the SMILES beside them.

Experiments:
[1] = test system: Human immunodeficiency virus 1; assay: Antiviral activity against HIV 1 25710-2 subtype C assessed as inhibition of viral entry preincubated for 30 min followed by U87-CD4-[…] positive cells addition and culture medium replacement after 12 hrs post infection and measured after 48 hrs by luciferase assay; assay type: functional, organism-based; conditions: Human immunodeficiency virus 1, 25710-2 subtype C
How it was run: (§1)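 U87 CD4+ CCR5+ cells (1 × 10^4/well) were seeded and grown for 12 h at 37 °C, 5% CO2. Diluted peptides were mixed with pseudovirus for 30 min at 37 °C and then put on the cells. Medium was replaced 12 h post-infection. Cells were lysed 48 h later and luciferase was read. Three independent experiments, mean ± SD.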

[2] = test system: Human immunodeficiency virus 1; assay: Antiviral activity against HIV 1 JRFL subtype B assessed as inhibition of viral entry preincubated for 30 min followed by U87-CD4-[…] positive cells addition and culture medium replacement after 12 hrs post infection and measured after 48 hrs by luciferase assay; assay type: functional, organism-based; conditions: Human immunodeficiency virus 1, JRFL subtype B; how it was run: as §1
[3] = test system: Human immunodeficiency virus 1; assay: Antiviral activity against HIV-1 IIIB assessed as inhibition of HIV-1 Env mediated cell-cell fusion in MT-2 cells preincubated for 30 mins followed by cell addition and measured after 2 hrs by calcein AM staining based fluorescence microscopy; assay type: functional, organism-based; conditions: Human immunodeficiency virus 1, IIIB, MT2
How it was run: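 H9/HIV-1 IIIB cells were labelled with Calcein AM for 30 min at 37 °C, washed, and resuspended in RPMI/10% FBS. They were incubated with diluted peptides for 30 min at 37 °C. MT-2 cells (1 × 10^5) were then added and cultured for 2 h at 37 °C. Fused cells were counted by fluorescence microscopy and IC50 was calculated. Three independent experiments.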

[4] = test system: Human immunodeficiency virus 1; assay: Antiviral activity against HIV 1 BaL(R5) incubated overnight by ELISA analysis; assay type: functional, organism-based; conditions: Human immunodeficiency virus 1, BaL(R5)
How it was run: (§2)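 Peptides were diluted in FBS-free RPMI 1640 and mixed with 100 TCID50 HIV-1 BaL. CEMx174 5.25 M7 cells (10^4) were added and cultured overnight at 37 °C, then medium was changed to RPMI/10% FBS. After 6 more days, supernatants were lysed with 5% Triton X-100 and p24 was measured by ELISA. IC50 calculated from three independent experiments.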

[5] = test system: Human immunodeficiency virus 1; assay: Antiviral activity against HIV 1 IIIB([…]) incubated overnight by ELISA analysis; assay type: functional, organism-based
How it was run: as §2, with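 “HIV-1 IIIB. MT-2” for “HIV-1 BaL. CEMx174 5.25 M7”, “After 3” for “After 6”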

in vitro [6] = conditions: human, MT2 cells
Huh-7 = assay: Cytotoxicity against human Huh7 cells incubated for 48 hrs by CCK-8 assay; assay type: functional
How it was run: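 Huh-7 cells (100 μL at 1 × 10^5 cells/mL) were preincubated 12 h at 37 °C, 5% CO2. Serially diluted peptide was added for 48 h, with a no-peptide blank and a Triton X-100 positive control. CCK-8 was added for 2 h and absorbance read at 450 nm. Three independent experiments, mean ± SD.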

Mus musculus = assay: Antiviral activity against MERS-COV infected in BALB/c mouse at 0.023 mmol/kg, iv measured upto 12 hrs; assay type: functional, organism-based; conditions: time hrs <=12
How it was run: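 Peptide in PBS (pH 7.4) was given at 0.023 mmol/kg i.v. to three male BALB/c mice aged 8 weeks. Sera were tested in a 2 h S-mediated fusion assay with Huh-7 target cells. The serum dilution giving 50% fusion inhibition was calculated. Significance by Student's t test.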

SARS-CoV-2 [7] = assay: Antiviral activity against SARS-CoV-2 transfected in 293T cells assessed as inhibition of viral S protein mediated membrane fusion to 293T/ACE2 cells incubated for 24 hrs by fluorescence microscopy analysis; assay type: functional, organism-based, HEK293T; conditions: Severe acute respiratory syndrome coronavirus 2, HEK-293T
How it was run: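 Effector 293T cells were transfected with an S/EGFP plasmid for 48 h and collected in FBS-free DMEM. ACE2-293T target cells (10^5/well) were plated 6–8 h before fusion. Effector cells (10^4) were added with graded peptide dilutions and co-incubated at 37 °C for 24 h. Percent inhibition was calculated from fused and unfused cell counts under fluorescence microscopy.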

Human coronavirus OC43 [8] = assay: Antiviral activity against HCoV-OC43 assessed as inhibition of viral S-protein mediated cell-cell fusion in Huh7 cells preincubated for 30 mins followed by cell addition and measured after 24 hrs; assay type: functional, cell-based; conditions: Betacoronavirus 1, OC43, Huh-7
How it was run: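 Effector HEK293T cells were transfected with an OC43 spike/GFP plasmid and harvested after 36 h. They were preincubated with diluted peptides at 37 °C for 30 min, then co-incubated with Huh-7 target cells in the presence of trypsin for 24 h. Inhibition was calculated from counts of fused and unfused cells. Three independent experiments, mean ± SD.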

Human coronavirus OC43 [9] = assay: Antiviral activity against HCoV-OC43 assessed as reduction in viral infection preincubated for 30 mins followed by RD cells addition and measured after 3 days by CCK-8 assay; assay type: functional; conditions: Betacoronavirus 1, OC43, RD
How it was run: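 HCoV-OC43 (100 TCID50) was mixed with diluted peptides for 30 min at 37 °C, then added to RD cells. After 3 days, cytopathic effect was read by CCK-8. Three independent experiments, mean ± SD.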

SARS-CoV-2 [10] = assay: Antiviral activity against SARS-CoV-2 transfected in 293T cells assessed as inhibition of viral S protein mediated membrane fusion to 293T/ACE2 cells at 20 uM incubated for 24 hrs by fluorescence microscopy analysis; assay type: functional, organism-based; conditions: Severe acute respiratory syndrome coronavirus 2, HEK-293T
How it was run: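 Single-concentration screen at 20 μM. Effector 293T cells expressing S/EGFP (10^4) were added to ACE2-293T target cells (10^5/well) and co-incubated at 37 °C for 24 h. Fusion was scored by fluorescence microscopy from counts of fused and unfused cells.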

in vitro [11] = conditions: human, RD cells

Compound	IC50 [1] [nM]	IC50 [2] [nM]	IC50 [3] [nM]	IC50 [4] [nM]	IC50 [5] [nM]	CC50 at 48 h (in vitro [6]) [nM]	CC50 (Huh-7) [nM]	Activity (Mus musculus)	IC50 (SARS-CoV-2 [7]) [nM]	IC50 (Human coronavirus OC43 [8]) [nM]	IC50 (Human coronavirus OC43 [9]) [nM]	Activity (SARS-CoV-2 [10])	CC50 at 48 h (in vitro [11]) [nM]
enfuvirtide	11.5	7.86	24	1.58	17.8	> 10000	–	–	–	–	–	–	–
CC[C@H](C)[C@H](NC(=O)[C@H](Cc1ccc(O)cc1)NC(=O)[C@H](CO)NC(=O)[C@H](CCC(=O)O)NC(=O)[C@H](CCC(=O)O)NC(=O)[C@H](CC(C)C)NC(=O)[C@H](CCCCN)NC(=O)[C@H](CCCCN)NC(=O)[C@@H](NC(=O)[C@@H](NC(=O)[C@H](CCC(=O)O)NC(=O)[C@H](CCC(=O)O)NC(=O)[C@H](CC(C)C)NC(=O)[C@H](CCCCN)NC(=O)[C@H](CCCCN)NC(=O)[C@H](CCSC)NC(=O)[C@H](CCC(=O)O)NC(=O)[C@H](Cc1ccc(O)cc1)NC(=O)[C@H](CCC(=O)O)NC(=O)[C@H](CC(C)C)NC(=O)[C@H](CC(=O)O)NC(=O)[C@H](CC(C)C)NC(=O)[C@H](CC(C)C)NC(=O)[C@@H](NC(=O)[C@@H](NC(=O)[C@H](CC(N)=O)NC(=O)[C@@H](NC(=O)[C@H](CCC(N)=O)NC(=O)[C@@H](NC(=O)[C@H](CC(C)C)NC(=O)[C@H](CO)NC(C)=O)[C@@H](C)O)[C@@H](C)CC)[C@@H](C)O)[C@@H](C)O)C(C)C)C(C)C)C(=O)N[C@@H](CC(=O)O)C(=O)N[C@@H](CC(C)C)C(=O)N[C@@H](CCCCN)C(=O)N[C@@H](CCC(=O)O)C(=O)N[C@@H](CC(C)C)C(N)=O	–	–	–	–	–	–	> 50000	Active	–	–	–	–	–
CC[C@H](C)[C@H](NC(C)=O)C(=O)N[C@@H](CCC(=O)O)C(=O)N[C@@H](CCC(=O)O)C(=O)N[C@H](C(=O)N[C@H](C(=O)N[C@@H](CCCCN)C(=O)N[C@@H](CCCCN)C(=O)N[C@H](C(=O)N[C@@H](Cc1c[nH]cn1)C(=O)N[C@@H](Cc1c[nH]cn1)C(=O)N[C@H](C(=O)N[C@@H](CCC(=O)O)C(=O)N[C@@H](CCCNC(=N)N)C(=O)N[C@@H](C)C(=O)N[C@H](C(=O)N[C@@H](CCC(=O)O)C(=O)N[C@@H](C)C(=O)N[C@@H](CCC(N)=O)C(=O)N[C@@H](CCC(N)=O)C(=O)N[C@@H](CCCCN)C(=O)N[C@@H](CC(C)C)C(=O)N[C@@H](CC(C)C)C(=O)N[C@@H](CCC(N)=O)C(=O)N[C@@H](CC(C)C)C(=O)N[C@H](C(=O)N[C@H](C(=O)N[C@@H](Cc1c[nH]c2ccccc12)C(=O)NCC(=O)N[C@H](C(=O)N[C@@H](CCCCN)C(=O)N[C@@H](CCC(N)=O)C(=O)N[C@@H](CC(C)C)C(=O)N[C@@H](CCC(N)=O)C(=O)N[C@@H](C)C(=O)N[C@@H](CCCNC(=N)N)C(=O)N[C@H](C(=O)N[C@@H](CC(C)C)C(N)=O)[C@@H](C)CC)[C@@H](C)CC)C(C)C)[C@@H](C)O)[C@@H](C)CC)[C@@H](C)CC)[C@@H](C)CC)C(C)C)[C@@H](C)CC (Ac-IEEIVKKIHHIERAIEAQQKLLQLTVWGIKQLQARIL-NH2)	298	353	472	176	18.5	–	–	–	> 20000	> 20000	> 20000	–	–
CC[C@H](C)[C@H](NC(=O)[C@H](C)NC(=O)[C@H](CCC(=O)O)NC(=O)[C@H](CCC(=O)O)NC(=O)[C@H](CC(C)C)NC(=O)[C@H](CCCCN)NC(=O)[C@H](CCCCN)NC(=O)[C@H](CCSC)NC(=O)[C@H](CCC(=O)O)NC(=O)[C@H](Cc1ccc(O)cc1)NC(=O)[C@H](CCC(=O)O)NC(=O)[C@H](CC(C)C)NC(=O)[C@H](CC(=O)O)NC(=O)[C@H](CC(C)C)NC(=O)[C@H](Cc1ccccc1)NC(=O)[C@@H](NC(=O)[C@@H](NC(=O)[C@H](CC(N)=O)NC(=O)[C@@H](NC(=O)[C@H](CCC(N)=O)NC(=O)[C@H](CC(=O)O)NC(=O)[C@H](CC(C)C)NC(=O)[C@H](CO)NC(C)=O)[C@@H](C)CC)C(C)C)[C@@H](C)O)C(=O)N[C@@H](CCCCN)C(=O)N[C@@H](CCCCN)C(=O)N[C@@H](CC(C)C)C(=O)N[C@@H](CCC(=O)O)C(=O)N[C@@H](CCC(=O)O)C(=O)N[C@@H](CO)C(=O)N[C@@H](Cc1ccc(O)cc1)C(=O)N[C@H](C(=O)N[C@@H](CC(=O)O)C(=O)N[C@@H](CC(C)C)C(=O)N[C@@H](CCCCN)C(=O)N[C@@H](CCC(=O)O)C(=O)N[C@@H](CC(C)C)C(N)=O)[C@@H](C)CC	–	–	–	–	–	–	–	–	–	280	970	Active	> 40000
